Measured values from ChEMBL document CHEMBL1240502, “Therapeutic effects of cantharidin analogues without bridging ether oxygen on human hepatocellular carcinoma cells” (Eur J Med Chem, 2010).
Active and inactive are the calls of the source. The calls are words filed in the database; no cut-off is given here.

Assays:
HepG2 [1] = assay: Cytotoxicity against human HepG2 cells after 48 hrs by MTT assay; format: functional, cell-based; conditions: HepG2, 48 h
Outline: (§1)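 Cells seeded in 24-well plates at 1 × 10⁵ cells/well, allowed 12 h, then exposed to test chemical or vehicle for 48 h, in triplicate. Medium replaced with MTT in PBS (pH 7.4) for 4 h at 37 °C; formazan dissolved in DMSO and read at 540 nm. Viability = (test − background)/(control − background) × 100.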

SK-HEP1 [2] = assay: Cytotoxicity against human SKHEP1 cells after 48 hrs by MTT assay; format: functional, cell-based; conditions: SK-HEP1, 48 h; outline: as §1
Hepatocyte [3] = assay: Cytotoxicity against rat hepatocyte cells after 48 hrs by MTT assay; format: cell-based; outline: as §1
[4] = Cytotoxicity against rat hepatocyte cells assessed as survival at 200 uM after 48 hrs by MTT assay; format: cell-based; conditions: rat hepatocytes, read-out: Activity; outline: as §1
HepG2 [5] = assay: Cytotoxicity against human HepG2 cells at 50 uM after 48 hrs by MTT assay; format: functional, cell-based; outline: as §1
SK-HEP1 [6] = assay: Cytotoxicity against human SKHEP1 cells at 50 uM after 48 hrs by MTT assay; format: functional, cell-based; outline: as §1
Hepatocyte [7] = assay: Cytotoxicity against rat hepatocyte cells at 50 uM after 48 hrs by MTT assay; format: cell-based; conditions: hepatocytes; outline: as §1

In the case of `O=C1C2C(C(=O)N1c1nc3ccccc3s1)[C@H]1C=C[C@@H]2CC1` (stereo partly drawn), the IC50 (HepG2 [1]) is reported as greater than 200 µM, the IC50 (SK-HEP1 [2]) is reported as greater than 200 µM and the IC50 (Hepatocyte [3]) is reported as greater than 200 µM.

For `Cc1cnc(N2C(=O)c3ccccc3C2=O)s1`, the IC50 (HepG2 [1]) was greater than 200 µM, the IC50 (SK-HEP1 [2]) was greater than 200 µM and the IC50 (Hepatocyte [3]) was greater than 200 µM.

In the case of `C[C@@]12C(=O)OC(=O)[C@]1(C)[C@H]1CC[C@@H]2O1` [CANTHARIDIN], the IC50 (HepG2 [1]) is reported as 11 µM, the IC50 (SK-HEP1 [2]) is reported as 34 µM and the IC50 (Hepatocyte [3]) is reported as 21 µM.

Molecule `O=C1C2C(C(=O)N1c1nccs1)[C@H]1C=C[C@@H]2CC1` (stereo partly drawn) has an IC50 (HepG2 [1]) greater than 200 µM, an IC50 (SK-HEP1 [2]) greater than 200 µM and an IC50 (Hepatocyte [3]) greater than 200 µM.

For `Cc1ccc2c(c1)C(=O)N(c1nccs1)C2=O`, the IC50 (HepG2 [1]) was greater than 200 µM, the IC50 (SK-HEP1 [2]) was greater than 200 µM and the IC50 (Hepatocyte [3]) was greater than 200 µM.

`O=C1c2ccccc2C(=O)N1c1nccs1` showed an IC50 (HepG2 [1]) greater than 200 µM, an IC50 (SK-HEP1 [2]) greater than 200 µM and an IC50 (Hepatocyte [3]) greater than 200 µM.

Molecule `O=C1OC(=O)[C@H]2[C@@H]1[C@H]1C=C[C@@H]2C1` has an IC50 (HepG2 [1]) of 62 µM, an IC50 (SK-HEP1 [2]) of 151 µM and an IC50 (Hepatocyte [3]) greater than 200 µM. The viability at 48 h, 200 µM [4] was 80%, the Activity (HepG2 [5]) was “Active” and the Activity (SK-HEP1 [6]) was “Active”. The Activity (Hepatocyte [7]) was “Non-toxic”.

For `O=C1OC(=O)C2C3CCC(O3)C12` (stereo not drawn) [DEMETHYL-CANTHARIDIN], the IC50 (HepG2 [1]) was 74 µM, the IC50 (SK-HEP1 [2]) was 126 µM and the IC50 (Hepatocyte [3]) was 75 µM.

Molecule `Cc1cnc(/N=C2\OC(=O)C3C2[C@@H]2C=C[C@H]3CC2)s1` (stereo partly drawn) has an IC50 (HepG2 [1]) of 92 µM, an IC50 (SK-HEP1 [2]) greater than 200 µM and an IC50 (Hepatocyte [3]) greater than 200 µM. The viability at 48 h, 200 µM [4] was 80%, the Activity (HepG2 [5]) was “Active” and the Activity (SK-HEP1 [6]) was “Active”. The Activity (Hepatocyte [7]) was “Non-toxic”.

Work on `Cc1cnc(N2C(=O)C3C(C2=O)[C@H]2C=C[C@@H]3CC2)s1` (stereo partly drawn) yielded an IC50 (HepG2 [1]) greater than 200 µM, an IC50 (SK-HEP1 [2]) greater than 200 µM and an IC50 (Hepatocyte [3]) greater than 200 µM.

In the case of `O=C1OC(=O)c2cc(Oc3ccc4c(c3)C(=O)OC4=O)ccc21`, the IC50 (HepG2 [1]) is reported as 121 µM, the IC50 (SK-HEP1 [2]) is reported as 199 µM and the IC50 (Hepatocyte [3]) is reported as greater than 200 µM. For the same molecule, the viability at 48 h, 200 µM [4] was 80%, the Activity (HepG2 [5]) was “Active” and the Activity (SK-HEP1 [6]) was “Active”. For the same molecule, the Activity (Hepatocyte [7]) was “Non-toxic”.

In the case of `Cc1ccc2c(c1)C(=O)N(c1nc3ccccc3s1)C2=O`, the IC50 (HepG2 [1]) is reported as greater than 200 µM, the IC50 (SK-HEP1 [2]) is reported as greater than 200 µM and the IC50 (Hepatocyte [3]) is reported as greater than 200 µM.
